Measurements as given in ChEMBL document CHEMBL4689842, “EUbOPEN Chemogenomics Library wave 1” (2021).

Tested on: Fibroblast
Test: Multiplex assay against human fibroblast
Assay type: toxicity, cell-based
How it was run: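 Imaging took place on a CQ1 microscope at 37°C and 5% CO2 once compound had been added to live cells stained at seeding with Hoechst33342, BioTracker Green Microtubule Cytoskeleton Dye, MitoTracker Red and Annexin V Alexa Fluor 680. CellPathfinder machine-learning gating classed cells as Hoechst high-intensity objects or normal cells, classed normal cells as having healthy, pyknosed or fragmented nuclei, and classed pyknosed cells as mitotic or apoptotic. Tubulin, mitochondrial-mass and membrane-permeability phenotypes are per cents of the healthy-nucleus cells.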

[1] = 12 h, 1 µM, compound concentration 1 uM, replicate 1
[2] = 12 h, 1 µM, compound concentration 1 uM, replicate 2
[3] = 12 h, 10 µM, compound concentration 10 uM, replicate 1
[4] = 12 h, 10 µM, compound concentration 10 uM, replicate 2
[5] = 24 h, 1 µM, compound concentration 1 uM, replicate 1
[6] = 24 h, 1 µM, compound concentration 1 uM, replicate 2
[7] = 24 h, 10 µM, compound concentration 10 uM, replicate 1
[8] = 24 h, 10 µM, compound concentration 10 uM, replicate 2
[9] = 48 h, 1 µM, compound concentration 1 uM, replicate 1
[10] = 48 h, 1 µM, compound concentration 1 uM, replicate 2
[11] = 48 h, 10 µM, compound concentration 10 uM, replicate 1
[12] = 48 h, 10 µM, compound concentration 10 uM, replicate 2

Structure (SMILES): CC(C)N1CCC(C)(C)c2cc(C#Cc3ccc(C(=O)O)cc3)ccc21
- Population Apoptotic (%) [1]: 89%
- Population Fragmented Nuclei (%) [1]: 42%
- Population Healthy Nuclei (%) [1]: 41%
- Population Hoechst High Intensity Objects (%) [1]: 41%
- Population Membrane Permeable-Phenotype (%) [1]: 30%
- Population Mitochondria Different-Phenotype (%) [1]: 6%
- Population Mitotic Cells (%) [1]: 10%
- Population Normal (%) [1]: 58%
- Population Pyknosed Nuclei (%) [1]: 15%
- Population Tubulin-Different-Phenotype (%) [1]: 46%
- Total Cell Count [1]: 207
- Population Apoptotic (%) [2]: 20%
- Population Fragmented Nuclei (%) [2]: 16%
- Population Healthy Nuclei (%) [2]: 75%
- Population Hoechst High Intensity Objects (%) [2]: 13%
- Population Membrane Permeable-Phenotype (%) [2]: 6%
- Population Mitochondria Different-Phenotype (%) [2]: 15%
- Population Mitotic Cells (%) [2]: 80%
- Population Normal (%) [2]: 86%
- Population Pyknosed Nuclei (%) [2]: 8%
- Population Tubulin-Different-Phenotype (%) [2]: 20%
- Total Cell Count [2]: 69
- Population Apoptotic (%) [3]: 75%
- Population Fragmented Nuclei (%) [3]: 89%
- Population Healthy Nuclei (%) [3]: 6%
- Population Hoechst High Intensity Objects (%) [3]: 76%
- Population Membrane Permeable-Phenotype (%) [3]: 14%
- Population Mitochondria Different-Phenotype (%) [3]: 0%
- Population Mitotic Cells (%) [3]: 25%
- Population Normal (%) [3]: 23%
- Population Pyknosed Nuclei (%) [3]: 3%
- Population Tubulin-Different-Phenotype (%) [3]: 7%
- Total Cell Count [3]: 898
- Population Apoptotic (%) [4]: 0%
- Population Fragmented Nuclei (%) [4]: 55%
- Population Healthy Nuclei (%) [4]: 44%
- Population Hoechst High Intensity Objects (%) [4]: 71%
- Population Membrane Permeable-Phenotype (%) [4]: 4%
- Population Mitochondria Different-Phenotype (%) [4]: 14%
- Population Mitotic Cells (%) [4]: 0%
- Population Normal (%) [4]: 28%
- Population Pyknosed Nuclei (%) [4]: 0%
- Population Tubulin-Different-Phenotype (%) [4]: 28%
- Total Cell Count [4]: 327
- Population Apoptotic (%) [5]: 85%
- Population Fragmented Nuclei (%) [5]: 39%
- Population Healthy Nuclei (%) [5]: 48%
- Population Hoechst High Intensity Objects (%) [5]: 41%
- Population Membrane Permeable-Phenotype (%) [5]: 29%
- Population Mitochondria Different-Phenotype (%) [5]: 1%
- Population Mitotic Cells (%) [5]: 14%
- Population Normal (%) [5]: 58%
- Population Pyknosed Nuclei (%) [5]: 11%
- Population Tubulin-Different-Phenotype (%) [5]: 38%
- Total Cell Count [5]: 202
- Population Apoptotic (%) [6]: 50%
- Population Fragmented Nuclei (%) [6]: 18%
- Population Healthy Nuclei (%) [6]: 76%
- Population Hoechst High Intensity Objects (%) [6]: 4%
- Population Membrane Permeable-Phenotype (%) [6]: 3%
- Population Mitochondria Different-Phenotype (%) [6]: 10%
- Population Mitotic Cells (%) [6]: 50%
- Population Normal (%) [6]: 95%
- Population Pyknosed Nuclei (%) [6]: 5%
- Population Tubulin-Different-Phenotype (%) [6]: 18%
- Total Cell Count [6]: 81
- Population Apoptotic (%) [7]: 72%
- Population Fragmented Nuclei (%) [7]: 86%
- Population Healthy Nuclei (%) [7]: 7%
- Population Hoechst High Intensity Objects (%) [7]: 78%
- Population Membrane Permeable-Phenotype (%) [7]: 33%
- Population Mitochondria Different-Phenotype (%) [7]: 0%
- Population Mitotic Cells (%) [7]: 27%
- Population Normal (%) [7]: 21%
- Population Pyknosed Nuclei (%) [7]: 5%
- Population Tubulin-Different-Phenotype (%) [7]: 20%
- Total Cell Count [7]: 921
- Population Apoptotic (%) [8]: 100%
- Population Fragmented Nuclei (%) [8]: 49%
- Population Healthy Nuclei (%) [8]: 47%
- Population Hoechst High Intensity Objects (%) [8]: 66%
- Population Membrane Permeable-Phenotype (%) [8]: 3%
- Population Mitochondria Different-Phenotype (%) [8]: 3%
- Population Mitotic Cells (%) [8]: 0%
- Population Normal (%) [8]: 33%
- Population Pyknosed Nuclei (%) [8]: 2%
- Population Tubulin-Different-Phenotype (%) [8]: 26%
- Total Cell Count [8]: 352
- Population Apoptotic (%) [9]: 57%
- Population Fragmented Nuclei (%) [9]: 47%
- Population Healthy Nuclei (%) [9]: 45%
- Population Hoechst High Intensity Objects (%) [9]: 45%
- Population Membrane Permeable-Phenotype (%) [9]: 29%
- Population Mitochondria Different-Phenotype (%) [9]: 0%
- Population Mitotic Cells (%) [9]: 42%
- Population Normal (%) [9]: 54%
- Population Pyknosed Nuclei (%) [9]: 6%
- Population Tubulin-Different-Phenotype (%) [9]: 29%
- Total Cell Count [9]: 202
- Population Apoptotic (%) [10]: 0%
- Population Fragmented Nuclei (%) [10]: 57%
- Population Healthy Nuclei (%) [10]: 42%
- Population Hoechst High Intensity Objects (%) [10]: 35%
- Population Membrane Permeable-Phenotype (%) [10]: 14%
- Population Mitochondria Different-Phenotype (%) [10]: 5%
- Population Mitotic Cells (%) [10]: 100%
- Population Normal (%) [10]: 64%
- Population Pyknosed Nuclei (%) [10]: 0%
- Population Tubulin-Different-Phenotype (%) [10]: 25%
- Total Cell Count [10]: 198
- Population Apoptotic (%) [11]: 60%
- Population Fragmented Nuclei (%) [11]: 90%
- Population Healthy Nuclei (%) [11]: 6%
- Population Hoechst High Intensity Objects (%) [11]: 77%
- Population Membrane Permeable-Phenotype (%) [11]: 25%
- Population Mitochondria Different-Phenotype (%) [11]: 0%
- Population Mitotic Cells (%) [11]: 40%
- Population Normal (%) [11]: 22%
- Population Pyknosed Nuclei (%) [11]: 2%
- Population Tubulin-Different-Phenotype (%) [11]: 18%
- Total Cell Count [11]: 1050
- Population Apoptotic (%) [12]: 0%
- Population Fragmented Nuclei (%) [12]: 93%
- Population Hoechst High Intensity Objects (%) [12]: 84%
- Population Membrane Permeable-Phenotype (%) [12]: 20%
- Population Mitochondria Different-Phenotype (%) [12]: 10%
- Population Mitotic Cells (%) [12]: 0%
- Population Normal (%) [12]: 15%
- Population Pyknosed Nuclei (%) [12]: 0%
- Population Tubulin-Different-Phenotype (%) [12]: 10%
- Total Cell Count [12]: 961
